Assay results of several laboratories.
Protocols differ between the studies behind these lines.
Target: 5'-AMP-activated protein kinase catalytic subunit alpha-1 (PRKAA1, Homo sapiens, UniProt Q13131)
Method: competition with immobilised ligand

SMILES	observed	concentration	remaining binding [%]
C[C@H]1CCN(c2nccc(-c3cnn4ncccc34)n2)C1	binding	1 µM	93
O=C(c1ccc(Nc2nccc(-c3cc4ccccc4s3)n2)cc1)N1CCC(N2CCCC2)CC1	binding	1 µM	36
N[C@H]1CCN(c2nccc(-c3cnn4ncccc34)n2)C1	binding	1 µM	100
O=C(NCCCN1CCOCC1)c1ccc(Nc2ncc(Cl)c(-c3ccc(Cl)s3)n2)cc1	binding	1 µM	15
F[C@@H]1CCN(c2nccc(-c3cnn4ncccc34)n2)C1	binding	1 µM	85
O=C(NC[C@@H]1[C@H]2CN(C(=O)OCc3cc(C(F)(F)F)cc(C(F)(F)F)c3)C[C@@H]12)c1ccc2[nH]nnc2c1	cell-free assay	1 µM	100
C=CC(=O)N1CCC(C(=O)NCC(=O)N2CCN(c3nc(-c4cnc(N)nc4C(F)F)nc(N4CCOCC4)n3)CC2)CC1	binding	1 µM	97
O=C(Nc1c[nH]nc1C(=O)NC1CCNCC1)c1cc(F)cc(F)c1	binding	1 µM	100
Cc1c(NC(=O)c2cc(C(N)=O)nc3cc(F)ccc23)c(C(F)(F)F)nn1Cc1ccc(C(C)(C)C)cc1	cell-free assay	1 µM	100
CN(CCCC(F)(F)F)c1nccc(-c2cnn3ncccc23)n1	binding	1 µM	100
O=S(=O)(NC1CCC(c2cc(F)ccc2F)(S(=O)(=O)c2ccc(Cl)cc2)CC1)C(F)(F)F (stereo not drawn)	cell-free assay	1 µM	100
Cc1cnn2ncc(-c3ccnc(N(C)C)n3)c2c1	binding	1 µM	93
c1cncc(-c2cccc(Nc3nccc(NC4CCCCC4)n3)c2)c1	binding	10 µM	15
CN(C)c1ncc(F)c(-c2cnn3ncccc23)n1	binding	1 µM	48
COc1cnc(Nc2cccc(S(N)(=O)=O)c2)nc1N1CCN(c2ccccc2)CC1	binding	1 µM	100
CN(C)C(=O)Cn1cc(-c2nc(C3(c4ccc(-c5cnc(N)nc5)cc4)CC3)no2)cn1	cell-free assay	1 µM	98
COc1cnc(Nc2cccc(S(N)(=O)=O)c2)nc1N1CCN(c2ccccc2)C(=O)C1	binding	1 µM	100
CS(=O)(=O)NCC[C@H](NC(=O)c1cncc2c1cnn2-c1ccc(F)cc1)c1ccnc(S(C)(=O)=O)c1	cell-free assay	1 µM	100
C[C@@H](c1ccc(-n2cnc3c(N)ncnc32)cc1)N1CCc2nn(C)c(Cc3ccccc3)c2C1=O	binding	0.1 µM	95
O=C(c1ccc(Nc2ncc(Cl)c(-c3cc4ccccc4s3)n2)cc1)N1CCC(N2CCCC2)CC1	binding	1 µM	5.7
CNCc1ccccc1-c1csc([C@@H](C)Nc2nc(C)nc3cc(OC)c(OC)cc23)c1	cell-free assay	1 µM	100
